ChEMBL document CHEMBL4334458, “Design, synthesis and antibacterial evaluation of novel 15-membered 11a-azahomoclarithromycin derivatives with the 1, 2, 3-triazole side chain” (Eur J Med Chem, 2019)
Values after ≈ are worked out from the molar mass of the structure shown.

What was measured:
Assay type in all cases: functional
[1] = test system: Staphylococcus aureus; test: Antibacterial activity against erythromycin-susceptible Staphylococcus aureus ATCC 25923 incubated for 24 hrs by broth dilution method; conditions: ATCC 25923, 24 h
Procedure, shortened: (§1)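 CLSI broth microdilution in cation-adjusted Mueller-Hinton broth. Twofold dilutions spanned 0.25–128 or 0.5–256 µg/mL, with CAM and AZM as controls. Log-phase bacteria were added and incubated 24 h at 37 °C. MIC was read by turbidity as the concentration of the last clear well.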

[2] = test system: Streptococcus pyogenes; test: Antibacterial activity against erythromycin-susceptible Streptococcus pyogenes 1 clinical isolate incubated for 24 hrs by broth dilution method; procedure, shortened: as §1
[3] = test system: Escherichia coli; test: Antibacterial activity against penicillin-susceptible Escherichia coli ATCC 25922 incubated for 24 hrs by broth dilution method; conditions: ATCC 25922, 24 h; procedure, shortened: as §1
[4] = test system: Pseudomonas aeruginosa; test: Antibacterial activity against penicillin-susceptible Pseudomonas aeruginosa ATCC 27853 incubated for 24 hrs by broth dilution method; conditions: ATCC 27853, 24 h; procedure, shortened: as §1
[5] = test system: Bacillus subtilis; test: Antibacterial activity against penicillin-susceptible Bacillus subtilis ATCC 9372 incubated for 24 hrs by broth dilution method; conditions: ATCC 9372, 24 h; procedure, shortened: as §1
[6] = test system: Staphylococcus aureus; test: Antibacterial activity against penicillin-resistant Staphylococcus aureus ATCC 31007 incubated for 24 hrs by broth dilution method; conditions: ATCC 31007, 24 h
[7] = test system: Staphylococcus aureus; test: Antibacterial activity against methicillin-resistant Staphylococcus aureus ATCC 43300 incubated for 24 hrs by broth dilution method; conditions: ATCC 43300, 24 h
[8] = test system: Streptococcus pneumoniae; test: Antibacterial activity against erythromycin-resistant Streptococcus pneumoniae B1 expressing the ermB incubated for 24 hrs by broth dilution method
[9] = test system: Streptococcus pneumoniae; test: Antibacterial activity against erythromycin-resistant Streptococcus pneumoniae AB11 expressing the ermB and mefA incubated for 24 hrs by broth dilution method
[10] = test system: Streptococcus pyogenes; test: Antibacterial activity against erythromycin-resistant Streptococcus pyogenes 2 clinical isolate incubated for 24 hrs by broth dilution method

Structure (SMILES)	MIC [1]	MIC [2]	MIC [3]	MIC [4]	MIC [5]	MIC [6]	MIC [7]	MIC [8]	MIC [9]	MIC [10]
CCc1ccc(-n2cc(COC[C@@H]3CN(C)C[C@@H](C)[C@@H](O)[C@H](C)C[C@@](C)(OC)[C@H](O[C@@H]4O[C@H](C)C[C@H](N(C)C)[C@H]4O)[C@@H](C)[C@H](O[C@H]4C[C@@](C)(OC)[C@@H](O)[C@H](C)O4)[C@@H](C)C(=O)O3)nn2)cc1	4 µg/mL (≈ 4.35 µM)	4 µg/mL (≈ 4.35 µM)	128 µg/mL (≈ 139 µM)	128 µg/mL (≈ 139 µM)	2 µg/mL (≈ 2.17 µM)	64 µg/mL (≈ 69.6 µM)	64 µg/mL (≈ 69.6 µM)	32 µg/mL (≈ 34.8 µM)	32 µg/mL (≈ 34.8 µM)	32 µg/mL (≈ 34.8 µM)
CO[C@]1(C)C[C@@H](C)[C@H](O)[C@H](C)CN(C)C[C@H](Cn2cc(-c3ccc(F)cc3)nn2)OC(=O)[C@H](C)[C@@H](O[C@H]2C[C@@](C)(OC)[C@@H](O)[C@H](C)O2)[C@H](C)[C@H]1O[C@@H]1O[C@H](C)C[C@H](N(C)C)[C@H]1O	2 µg/mL (≈ 2.27 µM)	0.25 µg/mL (≈ 0.284 µM)	32 µg/mL (≈ 36.4 µM)	64 µg/mL (≈ 72.7 µM)	2 µg/mL (≈ 2.27 µM)	256 µg/mL (≈ 291 µM)	256 µg/mL (≈ 291 µM)	256 µg/mL (≈ 291 µM)	256 µg/mL (≈ 291 µM)	64 µg/mL (≈ 72.7 µM)
CO[C@]1(C)C[C@@H](C)[C@H](O)[C@H](C)CN(C)C[C@@H](Cn2cc(-c3ccc(F)cc3)nn2)OC(=O)[C@H](C)[C@@H](O[C@H]2C[C@@](C)(OC)[C@@H](O)[C@H](C)O2)[C@H](C)[C@H]1O[C@@H]1O[C@H](C)C[C@H](N(C)C)[C@H]1O	0.5 µg/mL (≈ 0.568 µM)	0.25 µg/mL (≈ 0.284 µM)	32 µg/mL (≈ 36.4 µM)	32 µg/mL (≈ 36.4 µM)	0.5 µg/mL (≈ 0.568 µM)	128 µg/mL (≈ 145 µM)	128 µg/mL (≈ 145 µM)	64 µg/mL (≈ 72.7 µM)	16 µg/mL (≈ 18.2 µM)	64 µg/mL (≈ 72.7 µM)
CO[C@]1(C)C[C@@H](C)[C@H](O)[C@H](C)CN(C)C[C@H](COCc2cn(-c3ccc(C)cc3)nn2)OC(=O)[C@H](C)[C@@H](O[C@H]2C[C@@](C)(OC)[C@@H](O)[C@H](C)O2)[C@H](C)[C@H]1O[C@@H]1O[C@H](C)C[C@H](N(C)C)[C@H]1O	0.5 µg/mL (≈ 0.552 µM)	1 µg/mL (≈ 1.1 µM)	64 µg/mL (≈ 70.6 µM)	16 µg/mL (≈ 17.7 µM)	≤ 0.25 µg/mL	256 µg/mL (≈ 283 µM)	256 µg/mL (≈ 283 µM)	256 µg/mL (≈ 283 µM)	64 µg/mL (≈ 70.6 µM)	64 µg/mL (≈ 70.6 µM)
COc1ccc(-n2cc(COC[C@H]3CN(C)C[C@@H](C)[C@@H](O)[C@H](C)C[C@@](C)(OC)[C@H](O[C@@H]4O[C@H](C)C[C@H](N(C)C)[C@H]4O)[C@@H](C)[C@H](O[C@H]4C[C@@](C)(OC)[C@@H](O)[C@H](C)O4)[C@@H](C)C(=O)O3)nn2)cc1	1 µg/mL (≈ 1.08 µM)	0.25 µg/mL (≈ 0.271 µM)	64 µg/mL (≈ 69.4 µM)	16 µg/mL (≈ 17.4 µM)	0.5 µg/mL (≈ 0.542 µM)	> 256 µg/mL	> 256 µg/mL	> 256 µg/mL	64 µg/mL (≈ 69.4 µM)	128 µg/mL (≈ 139 µM)
CO[C@]1(C)C[C@@H](C)[C@H](O)[C@H](C)CN(C)C[C@@H](COCc2cn(-c3ccc(C)cc3)nn2)OC(=O)[C@H](C)[C@@H](O[C@H]2C[C@@](C)(OC)[C@@H](O)[C@H](C)O2)[C@H](C)[C@H]1O[C@@H]1O[C@H](C)C[C@H](N(C)C)[C@H]1O	4 µg/mL (≈ 4.41 µM)	4 µg/mL (≈ 4.41 µM)	128 µg/mL (≈ 141 µM)	128 µg/mL (≈ 141 µM)	2 µg/mL (≈ 2.21 µM)	256 µg/mL (≈ 283 µM)	128 µg/mL (≈ 141 µM)	128 µg/mL (≈ 141 µM)	64 µg/mL (≈ 70.6 µM)	32 µg/mL (≈ 35.3 µM)
CO[C@]1(C)C[C@@H](C)[C@H](O)[C@H](C)CN(C)C[C@@H](COCc2cn(-c3cccc(C(F)(F)F)c3)nn2)OC(=O)[C@H](C)[C@@H](O[C@H]2C[C@@](C)(OC)[C@@H](O)[C@H](C)O2)[C@H](C)[C@H]1O[C@@H]1O[C@H](C)C[C@H](N(C)C)[C@H]1O	8 µg/mL (≈ 8.33 µM)	4 µg/mL (≈ 4.17 µM)	128 µg/mL (≈ 133 µM)	> 128 µg/mL	2 µg/mL (≈ 2.08 µM)	64 µg/mL (≈ 66.7 µM)	32 µg/mL (≈ 33.3 µM)	32 µg/mL (≈ 33.3 µM)	16 µg/mL (≈ 16.7 µM)	32 µg/mL (≈ 33.3 µM)
COc1ccc(-c2cn(C[C@@H]3COC(=O)[C@H](C)[C@@H](O[C@H]4C[C@@](C)(OC)[C@@H](O)[C@H](C)O4)[C@H](C)[C@@H](O[C@@H]4O[C@H](C)C[C@H](N(C)C)[C@H]4O)[C@](C)(OC)C[C@@H](C)[C@H](O)[C@H](C)CN3C)nn2)cc1	64 µg/mL (≈ 71.7 µM)	4 µg/mL (≈ 4.48 µM)	> 128 µg/mL	> 128 µg/mL	32 µg/mL (≈ 35.9 µM)	32 µg/mL (≈ 35.9 µM)	128 µg/mL (≈ 143 µM)	128 µg/mL (≈ 143 µM)	128 µg/mL (≈ 143 µM)	128 µg/mL (≈ 143 µM)
COc1ccc(-c2cn(C[C@H]3COC(=O)[C@H](C)[C@@H](O[C@H]4C[C@@](C)(OC)[C@@H](O)[C@H](C)O4)[C@H](C)[C@@H](O[C@@H]4O[C@H](C)C[C@H](N(C)C)[C@H]4O)[C@](C)(OC)C[C@@H](C)[C@H](O)[C@H](C)CN3C)nn2)cc1	64 µg/mL (≈ 71.7 µM)	4 µg/mL (≈ 4.48 µM)	> 128 µg/mL	> 128 µg/mL	32 µg/mL (≈ 35.9 µM)	256 µg/mL (≈ 287 µM)	256 µg/mL (≈ 287 µM)	256 µg/mL (≈ 287 µM)	64 µg/mL (≈ 71.7 µM)	256 µg/mL (≈ 287 µM)
CC[C@H]1OC(=O)[C@H](C)[C@@H](O[C@H]2C[C@@](C)(OC)[C@@H](O)[C@H](C)O2)[C@H](C)[C@@H](O[C@@H]2O[C@H](C)C[C@H](N(C)C)[C@H]2O)[C@](C)(O)C[C@@H](C)CN(C)[C@H](C)[C@@H](O)[C@]1(C)O [AZITHROMYCIN]	≤ 0.25 µg/mL	≤ 0.03 µg/mL	64 µg/mL (≈ 85.4 µM)	16 µg/mL (≈ 21.4 µM)	≤ 0.25 µg/mL	> 256 µg/mL	> 256 µg/mL	> 256 µg/mL	256 µg/mL (≈ 342 µM)	256 µg/mL (≈ 342 µM)
CO[C@]1(C)C[C@@H](C)[C@H](O)[C@H](C)CN(C)C[C@@H](COCc2cn(-c3ccc(OC(F)(F)F)cc3)nn2)OC(=O)[C@H](C)[C@@H](O[C@H]2C[C@@](C)(OC)[C@@H](O)[C@H](C)O2)[C@H](C)[C@H]1O[C@@H]1O[C@H](C)C[C@H](N(C)C)[C@H]1O	4 µg/mL (≈ 4.1 µM)	4 µg/mL (≈ 4.1 µM)	128 µg/mL (≈ 131 µM)	> 128 µg/mL	2 µg/mL (≈ 2.05 µM)	64 µg/mL (≈ 65.6 µM)	32 µg/mL (≈ 32.8 µM)	32 µg/mL (≈ 32.8 µM)	16 µg/mL (≈ 16.4 µM)	32 µg/mL (≈ 32.8 µM)
CO[C@]1(C)C[C@@H](C)[C@H](O)[C@H](C)CN(C)C[C@@H](Cn2cc(-c3ccccc3)nn2)OC(=O)[C@H](C)[C@@H](O[C@H]2C[C@@](C)(OC)[C@@H](O)[C@H](C)O2)[C@H](C)[C@H]1O[C@@H]1O[C@H](C)C[C@H](N(C)C)[C@H]1O	0.5 µg/mL (≈ 0.58 µM)	0.5 µg/mL (≈ 0.58 µM)	64 µg/mL (≈ 74.2 µM)	64 µg/mL (≈ 74.2 µM)	1 µg/mL (≈ 1.16 µM)	128 µg/mL (≈ 148 µM)	256 µg/mL (≈ 297 µM)	64 µg/mL (≈ 74.2 µM)	64 µg/mL (≈ 74.2 µM)	64 µg/mL (≈ 74.2 µM)
CO[C@]1(C)C[C@@H](C)[C@H](O)[C@H](C)CN(C)[C@H](Cn2cc(-c3ccc(F)cc3)nn2)COC(=O)[C@H](C)[C@@H](O[C@H]2C[C@@](C)(OC)[C@@H](O)[C@H](C)O2)[C@H](C)[C@H]1O[C@@H]1O[C@H](C)C[C@H](N(C)C)[C@H]1O	16 µg/mL (≈ 18.2 µM)	16 µg/mL (≈ 18.2 µM)	> 128 µg/mL	128 µg/mL (≈ 145 µM)	16 µg/mL (≈ 18.2 µM)	128 µg/mL (≈ 145 µM)	256 µg/mL (≈ 291 µM)	128 µg/mL (≈ 145 µM)	128 µg/mL (≈ 145 µM)	128 µg/mL (≈ 145 µM)
